Activity calls are given as the source filed them. The rule behind the calls is not given here.

The first data set is filed under the species Homo sapiens. Kind of data set: Inhibition of acetyl-PHF6 amide self-aggregation (unknown origin) in pH 7.4 phosphate buffer assessed as absence of fibrillar material at 20 uM and 25 degreeC measured after 10 mins by phosphotungstic acid staining based TEM analysis.
Conditions: not given
Regarding `CC(=O)c1c(O)c(C)c(O)c2c1OC1=CC(=O)/C(=C(/C)Nc3ccc(O)cn3)C(=O)[C@@]12C`, the inhibition result is “inactive”.

The test system of the next data set is BV-2. The data set can be described thus: Cytotoxicity against mouse BV-2 cells at 20 uM measured after 24 hrs by MTT assay. Particulars: bv-2, 24 h. Format: cell-based. In short, it runs like this:
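Cells in high-glucose DMEM with 10% FBS, 5% CO₂, 37 °C, seeded 3000–5000/well, exposed to compound 24 h. MTT (0.5 mg/mL) 4 h, formazan dissolved in DMSO, absorbance 570 nm (reference 630 nm). Viability as percent of untreated control; mean ± SD, three independent experiments.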
A general note: Tetrazolium assays rely on reduction of a dye to a coloured formazan, in cell work by metabolically active cells.
As to `CC(=O)C1=C([O-])C=C2Oc3c(C(C)=O)c(O)c(C)c(O)c3[C@]2(C)C1=O.[Na+]`, the Activity entry is recorded as “Toxic”.

The species named for a further data set is Homo sapiens. The data set can be described thus: Inhibition of acetyl-PHF6 amide self-aggregation (unknown origin) in pH 7.4 phosphate buffer at 10 uM and 25 degreeC measured every 1 min for 120 mins under shaking condition by ThT fluorescence assay relative to control.
Conditions: not given
In short, it runs like this: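 AcPHF6 dissolved in HFIP, dried overnight, 1 mM water stock used at once. Final 100 μM peptide, 20 μM ThT, 10 μM compound (≤0.1% DMSO) in 50 mM phosphate buffer pH 7.4, 25 °C. Ex 440/em 490 nm read each minute for 120 min, 10 s shaking (400 rpm) before each read. Inhibition from mean signal at 50–60 min; ≥3 wells; mean ± SD of three experiments; DMSO negative control.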
As to `CC(=O)c1c(O)c(C)c(O)c2c1OC1=CC(=O)/C(=C(/C)Nc3ccc(N4CCN(C)CC4)cc3)C(=O)[C@@]12C`, the inhibition came out at 48.2%. Take `CC(=O)c1c(O)c(C)c(O)c2c1OC1=Cc3c(c(C)nn3S(=O)(=O)c3ccccc3)C(=O)[C@@]12C`: the inhibition result is “inactive”. For the compound `CC(=O)c1c(O)c(C)c(O)c2c1OC1=Cc3c(c(C)nn3-c3n[nH]c(=O)c4ccccc34)C(=O)[C@@]12C`, the inhibition was 9.3%. `CC(=O)c1c(O)c(C)c(O)c2c1OC1=Cc3c(c(C)nn3-c3cccc(F)c3)C(=O)[C@@]12C` had an inhibition of 30.3%. With `CC(=O)c1c(O)c(C)c(O)c2c1OC1=Cc3c(c(C)nn3-c3cccc(C(=O)O)c3)C(=O)[C@@]12C`, the inhibition came out at 40.4%. Consider `CC(=O)c1c(O)c(C)c(O)c2c1OC1=CC(=O)/C(=C(/C)Nc3cc(Cl)ccc3O)C(=O)[C@@]12C`, for which the inhibition came out at 22%. With `CC(=O)c1c(O)c(C)c(O)c2c1OC1=Cc3c(c(C)nn3-c3nc4ccccc4s3)C(=O)[C@@]12C`, the inhibition result is “inactive”.

In turn, `CC(=O)c1c(O)c(C)c(O)c2c1OC1=CC(=O)/C(=C(/C)Nc3ccc(O)cn3)C(=O)[C@@]12C` came in with an inhibition of 58.3%. Same read-out and setting: the figure for `CC(=O)c1c(O)c(C)c(O)c2c1OC1=CC(=O)/C(=C(/C)Nc3cnc(N)cn3)C(=O)[C@@]12C` is 44.2%. For the compound `CC(=O)c1c(O)c(C)c(O)c2c1OC1=Cc3c(c(C)nn3S(=O)(=O)c3ccc(C)cc3)C(=O)[C@@]12C`, the inhibition entry is “inactive”. On to `CC(=O)c1c(O)c(C)c(O)c2c1OC1=CC(=O)/C(=C(/C)Nc3cc(C(C)(C)C)c(O)c(C(C)(C)C)c3)C(=O)[C@@]12C`, for which the inhibition entry is “inactive”. As for `CC(=O)c1c(O)c(C)c(O)c2c1OC1=Cc3c(c(C)nn3-c3cccnc3)C(=O)[C@@]12C`, the inhibition came to 29.8%. Still for that read-out and setting: next, `CC(=O)c1c(O)c(C)c(O)c2c1OC1=Cc3c(c(C)nn3-c3ccccc3C(=O)O)C(=O)[C@@]12C`: 32.8%; `CC(=O)c1c(O)c(C)c(O)c2c1OC1=Cc3c(c(C)nn3-c3ccc(S(N)(=O)=O)cc3)C(=O)[C@@]12C`: 46.8%; `CC(=O)c1c(O)c(C)c(O)c2c1OC1=Cc3c(c(C)nn3-c3ccc(C)nn3)C(=O)[C@@]12C`: 40.9%.

Take `CC(=O)c1c(O)c(C)c(O)c2c1OC1=CC(=O)/C(=C(/C)N)C(=O)[C@@]12C`: the inhibition result was “inactive”. Still for that read-out and setting: next, `CCOC(=O)c1ccc(-n2nc(C)c3c2C=C2Oc4c(C(C)=O)c(O)c(C)c(O)c4[C@@]2(C)C3=O)cc1`: 14.5%.

`CC(=O)c1c(O)c(C)c(O)c2c1OC1=CC(=O)/C(=C(/C)Nc3cccc4cccnc34)C(=O)[C@@]12C`: the inhibition entry is “inactive”.

For `CC(=O)c1c(O)c(C)c(O)c2c1OC1=Cc3c(c(C)nn3-c3cnccn3)C(=O)[C@@]12C`, the inhibition amounted to 38%. `CC(=O)c1c(O)c(C)c(O)c2c1OC1=Cc3c(c(C)nn3-c3ccccn3)C(=O)[C@@]12C` showed an inhibition of 17.1%.

In turn, `CC(=O)c1c(O)c(C)c(O)c2c1OC1=CC(=O)/C(=C(/C)Nc3ccc(N(C)C)cc3)C(=O)[C@@]12C` yielded an inhibition of 48.1%. In the case of `CC(=O)c1c(O)c(C)c(O)c2c1OC1=CC(=O)/C(=C(/C)Nc3ccc(C)cc3O)C(=O)[C@@]12C`, the inhibition was 25.3%.

In turn, `CC(=O)c1c(O)c(C)c(O)c2c1OC1=Cc3[nH]nc(C)c3C(=O)[C@@]12C` showed an inhibition of 22.5%. `CC(=O)c1c(O)c(C)c(O)c2c1OC1=CC(=O)/C(=C(/C)Nc3ccc4[nH]ccc4c3)C(=O)[C@@]12C` displayed an inhibition of 39.2%. With `CC(=O)c1c(O)c(C)c(O)c2c1OC1=CC(=O)/C(=C(/C)Nc3ccc4scnc4c3)C(=O)[C@@]12C`, the inhibition was 29.8%. `CC(=O)c1c(O)c(C)c(O)c2c1OC1=CC(=O)/C(=C(/C)Nc3ccc(Cl)cc3O)C(=O)[C@@]12C` displayed an inhibition of 48.4%. Compound `COc1ccc(-n2nc(C)c3c2C=C2Oc4c(C(C)=O)c(O)c(C)c(O)c4[C@@]2(C)C3=O)cn1` came in with an inhibition of 7.7%.

Regarding `CC(=O)c1c(O)c(C)c(O)c2c1OC1=CC(=O)/C(=C(/C)Nc3ccc(C(=O)O)c(O)c3)C(=O)[C@@]12C`, the inhibition amounted to 27.6%.

Compound `CC(=O)c1c(O)c(C)c(O)c2c1OC1=CC(=O)/C(=C(/C)Nc3ncccc3O)C(=O)[C@@]12C` gave an inhibition of 48%.

`CC(=O)c1c(O)c(C)c(O)c2c1OC1=CC(=O)/C(=C(/C)Nc3ccc(N)cn3)C(=O)[C@@]12C`: the inhibition was determined as 46.4%. On the same count and under the same terms, the entry for `CC(=O)C1=C([O-])C=C2Oc3c(C(C)=O)c(O)c(C)c(O)c3[C@]2(C)C1=O.[Na+]` is “inactive”; for `CC(=O)c1c(O)c(C)c(O)c2c1OC1=Cc3c(c(C)nn3-c3ccncc3)C(=O)[C@@]12C` it is 8.5%; for `CC(=O)c1c(O)c(C)c(O)c2c1OC1=Cc3c(c(C)nn3-c3ccc(S(C)(=O)=O)cc3)C(=O)[C@@]12C` it is 28.7%. In turn, `CC(=O)c1c(O)c(C)c(O)c2c1OC1=Cc3c(c(C)nn3-c3nc4ccccc4[nH]3)C(=O)[C@@]12C` had an inhibition of 12.2%. On to `CC(=O)c1c(O)c(C)c(O)c2c1OC1=CC(=O)/C(=C(/C)Nc3cc(C)ccc3O)C(=O)[C@@]12C`, for which the inhibition came out at 12.7%. `COc1ccc(S(=O)(=O)n2nc(C)c3c2C=C2Oc4c(C(C)=O)c(O)c(C)c(O)c4[C@@]2(C)C3=O)cc1`: the inhibition entry was “inactive”. In the case of `COc1ccc(-n2nc(C)c3c2C=C2Oc4c(C(C)=O)c(O)c(C)c(O)c4[C@@]2(C)C3=O)cc1`, the inhibition was determined as 27.2%.

On to `CC(=O)c1c(O)c(C)c(O)c2c1OC1=CC(=O)/C(=C(/C)N[C@@H](Cc3c[nH]c4ccccc34)C(=O)O)C(=O)[C@@]12C`, for which the inhibition was determined as 47.6%. `CC(=O)c1c(O)c(C)c(O)c2c1OC1=CC(=O)/C(=C(/C)N[C@@H](Cc3ccccc3)C(=O)O)C(=O)[C@@]12C`: the inhibition entry is “inactive”.

`COc1cc(N/C(C)=C2\C(=O)C=C3Oc4c(C(C)=O)c(O)c(C)c(O)c4[C@@]3(C)C2=O)cc(OC)c1OC` came in with an inhibition of 5.4%.

`CC(=O)c1c(O)c(C)c(O)c2c1OC1=Cc3c(c(C)nn3-c3ccc(F)cc3)C(=O)[C@@]12C` displayed an inhibition of 26.9%. `CC(=O)c1c(O)c(C)c(O)c2c1OC1=CC(=O)/C(=C(/C)NCCCCCO)C(=O)[C@@]12C`: the inhibition entry was “inactive”.

Compound `CC(=O)c1c(O)c(C)c(O)c2c1OC1=Cc3c(c(C)nn3-c3ccc(C#N)cc3)C(=O)[C@@]12C` showed an inhibition of 20.1%. Consider `CC(=O)c1c(O)c(C)c(O)c2c1OC1=CC(=O)/C(=C(/C)Nc3c(C)cc(O)cc3C)C(=O)[C@@]12C`, for which the inhibition result is “inactive”. In the case of `CC(=O)c1c(O)c(C)c(O)c2c1OC1=CC(=O)/C(=C(/C)Nc3cccc(N(C)C)c3)C(=O)[C@@]12C`, the inhibition worked out at 11.3%. As for `O=c1c(O)c(-c2cc(O)c(O)c(O)c2)oc2cc(O)cc(O)c12`, the inhibition turned out to be 85.9%. `CC(=O)c1c(O)c(C)c(O)c2c1OC1=CC(=O)/C(=C(/C)Nc3ccc4c(ccn4C)c3)C(=O)[C@@]12C` returned an inhibition of 27.6%. In the case of `CC(=O)c1c(O)c(C)c(O)c2c1OC1=CC(=O)/C(=C(/C)Nc3cc(C(C)C)c(O)cc3C)C(=O)[C@@]12C`, the inhibition result was “inactive”. Same read-out and setting: the figure for `COc1cccc(-n2nc(C)c3c2C=C2Oc4c(C(C)=O)c(O)c(C)c(O)c4[C@@]2(C)C3=O)c1` is 24%. `CC(=O)c1c(O)c(C)c(O)c2c1OC1=Cc3c(c(C)nn3-c3ccc(C(C)(C)C)cc3)C(=O)[C@@]12C` yielded an inhibition of 22.3%. The same measure, in the same setting: the entry for `CC(=O)c1c(O)c(C)c(O)c2c1OC1=CC(=O)/C(=C(/C)Nc3ccc4c(c3)ncn4C)C(=O)[C@@]12C` is “inactive”.

The species named for another data set is Homo sapiens. Kind of data set: Inhibition of acetyl-PHF6 amide self-aggregation (unknown origin) in pH 7.4 phosphate buffer assessed as decrease in absorbance intensity at 10 uM and 25 degreeC measured immediately after 10 sec vibration per minute for 120 mins under shaking condition by circular dichroism spectroscopy.
Conditions: not given
In short, it runs like this:
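Fresh samples of 100 μM AcPHF6 with 10 μM compound (≤0.1% DMSO) in 50 mM phosphate buffer pH 7.4. 10 s vibration per minute at 25 °C over 120 min. Spectra 260–200 nm, 1 mm quartz cell, 1 nm bandwidth, 50 nm/min scan. Solvent and compound contributions subtracted, converted to Δε per residue, Savitzky-Golay smoothed.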
For `CC(=O)c1c(O)c(C)c(O)c2c1OC1=CC(=O)/C(=C(/C)Nc3ccc(O)cn3)C(=O)[C@@]12C`, the inhibition entry is “Active”.

A word on the inhibition: it is the relative decrease from the control value, in per cent.

The record behind these values is ChEMBL document CHEMBL4706486, “Usnic acid derivatives as tau-aggregation and neuroinflammation inhibitors” (Eur J Med Chem, 2020).
